For data set [1], the system named is A549. In words: Antiproliferative activity against human A549 cells after 3 days by SRB method. As to conditions: A549, 72 h. The data set is classed as functional. Summed up: (§1)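 Freshly trypsinized cells seeded at 1500–7500 per well with compound added from DMSO-diluted stock. After 3 days, attached cells fixed with cold 50% TCA, stained with 0.4% SRB, and bound dye solubilized. Value is the mean of three independent determinations.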
In general terms: The SRB assay estimates cell density from bound dye.

Data set [2] in a line: Antiproliferative activity against human DU145 cells after 3 days by SRB method. It is filed as functional. As to conditions: DU-145, 72 h. Put shortly:
as §1

Data set [3] can be described thus: Antiproliferative activity against human KBVIN cells after 3 days by SRB method. It is filed as functional. As to conditions: 72 h. Summed up:
as §1

Data set [4] concerns the target CDK9/cyclin T1 (Homo sapiens, UniProt P50750). Kind of data set: Inhibition of CDK9/Cyclin-T1 (unknown origin) using UlightCFFKNIVTPRTPPPSQGK-amide substrate after 90 mins by […]. It is filed as protein-complex assay.
Data set [5] concerns Human immunodeficiency virus 1. Kind of data set: Antiviral activity against Human immunodeficiency virus 1 NL 4-3 infected in MT4 cells measured on day 4 post infection by p24 assay. It is filed as functional, organism-based. Particulars: Human immunodeficiency virus 1, NL 4-3, MT4, 96 h.
The test system of data set [6] is MT4. Kind of data set: Cytotoxicity against human MT4 cells. The data set is classed as cell-based.
Data set [7] can be described thus: Therapeutic index, ratio of IC50 for human MT4 cells to EC50 for Human immunodeficiency virus 1 NL 4-3. It is filed as cell-based. Particulars: read-out: Ratio IC50/EC50.
Data set [8] has as its target Cyclin-dependent kinase 2/cyclin E1 (Homo sapiens, UniProt P24941). In words: Inhibition of CDK2/cyclin E1 (unknown origin) expressed in Sf9 insect cells using UlightCFFKNIVTPRTPPPSQGK-amide substrate after 15 mins by […].

Data on 30 compounds can be found in ChEMBL document CHEMBL3734696, “Discovery of novel 5-fluoro-N(2),N(4)-diphenylpyrimidine-2,4-diamines as potent inhibitors against CDK2 and CDK9” (Medchemcomm, 2015).

SMILES strings stand for the structures.

Chain of CDK9/cyclin T1 (O60563 whole entry): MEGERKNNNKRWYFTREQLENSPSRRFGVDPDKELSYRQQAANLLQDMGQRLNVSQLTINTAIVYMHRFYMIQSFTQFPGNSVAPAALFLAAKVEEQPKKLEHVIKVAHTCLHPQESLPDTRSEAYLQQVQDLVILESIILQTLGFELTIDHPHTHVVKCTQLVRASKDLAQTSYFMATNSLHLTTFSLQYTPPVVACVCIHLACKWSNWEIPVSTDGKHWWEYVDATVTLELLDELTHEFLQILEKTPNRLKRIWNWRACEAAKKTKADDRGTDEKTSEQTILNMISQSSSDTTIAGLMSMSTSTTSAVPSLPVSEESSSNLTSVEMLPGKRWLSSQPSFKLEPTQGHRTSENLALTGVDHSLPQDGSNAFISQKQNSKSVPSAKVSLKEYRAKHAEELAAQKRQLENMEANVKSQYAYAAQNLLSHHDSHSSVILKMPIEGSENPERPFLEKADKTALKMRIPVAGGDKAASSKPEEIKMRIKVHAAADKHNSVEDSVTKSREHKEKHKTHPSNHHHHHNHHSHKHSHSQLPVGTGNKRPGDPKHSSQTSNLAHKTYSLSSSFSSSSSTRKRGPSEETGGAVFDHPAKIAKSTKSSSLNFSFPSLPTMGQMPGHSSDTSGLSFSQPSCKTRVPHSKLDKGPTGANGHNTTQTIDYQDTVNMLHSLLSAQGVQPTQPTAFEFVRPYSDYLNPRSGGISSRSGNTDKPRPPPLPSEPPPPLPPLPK
Chain of CDK9/cyclin T1 (P50750 whole entry): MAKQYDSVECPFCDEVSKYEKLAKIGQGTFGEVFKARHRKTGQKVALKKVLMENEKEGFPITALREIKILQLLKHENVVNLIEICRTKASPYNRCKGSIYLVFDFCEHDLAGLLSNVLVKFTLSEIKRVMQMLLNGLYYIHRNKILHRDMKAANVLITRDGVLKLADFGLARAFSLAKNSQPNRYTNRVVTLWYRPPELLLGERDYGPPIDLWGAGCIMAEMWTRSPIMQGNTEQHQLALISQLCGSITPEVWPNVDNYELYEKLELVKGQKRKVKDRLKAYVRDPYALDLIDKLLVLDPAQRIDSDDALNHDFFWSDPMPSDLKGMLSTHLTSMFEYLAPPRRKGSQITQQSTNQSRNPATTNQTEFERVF

Usually GI50 stands for the concentration that inhibits growth by half. A lower GI50 goes with more potent growth inhibition. Regarding `O=C(Nc1cc(Cl)cc(Cl)c1)c1cccc(Nc2ncc(F)c(Nc3ccc(F)cc3)n2)c1`, the GI50 in data set [1] stood at 17.4 µM; in data set [2], 17.5 µM; in data set [3], 20.7 µM.
For orientation: IC50 means the concentration at which inhibition is half-maximal. Low values mean greater potency, high ones weaker potency. A word on the EC50: it is the concentration giving half of the maximal effect. Take `Fc1cnc(Nc2cccc(N3CCOCC3)c2)nc1Nc1c(F)cccc1F`: the IC50 in data set [4] stood at 0.33 µM; in data set [6], 10.2 µM; in data set [8], 5.85 µM. This compound returned an EC50 in data set [5] of 1.37 µM. Also, in data set [7], the selectivity ratio worked out at 7.45. In addition, the GI50 in data set [1] was 1.09 µM; in data set [2], 4.24 µM; in data set [3], above 10 µM.
With `O=C(Nc1ccc(C(F)(F)F)cc1)c1cccc(Nc2ncc(F)c(Nc3ccc(F)cc3)n2)c1`, the GI50 in data set [1], in data set [2] and in data set [3] was above 10 µM each time.
As to `COc1ccc(NC(=O)c2cccc(Nc3ncc(F)c(Nc4ccc(F)cc4)n3)c2)cc1`, the GI50 in data set [1] was 11 µM; in data set [2] it was above 10 µM; in data set [3], 15.7 µM.
Turning to `CC(=O)N1CCCN(C(=O)c2cccc(Nc3ncc(F)c(Nc4ccc(F)cc4)n3)c2)CC1`, the IC50 was determined as 15.6 µM in data set [4] and 60.6 µM in data set [8]. This compound yielded an EC50 in data set [5] of 7.08 µM. The selectivity ratio in data set [7] was found to be 2.18. Also, the values for the GI50 in data set [1], in data set [2] and in data set [3] were 9.96 µM, 15.7 µM and 16.7 µM, respectively.
Regarding `CN(C)c1ccc(C(=O)Nc2cccc(Nc3ncc(F)c(Nc4ccc(F)cc4)n3)c2)cc1`, the GI50 in data set [1], in data set [2] and in data set [3] was above 10 µM in each case.
For the compound `COc1ccc(N2CCN(C)CC2)cc1Nc1ncc(F)c(Nc2ccc(F)cc2)n1`, the IC50 in data set [4] and in data set [8] was above 10 µM each time. Further, the GI50 stood at 1.13 µM in data set [1], 0.91 µM in data set [2] and 0.91 µM in data set [3].
In the case of `CN1CCC(C(=O)Nc2cccc(Nc3ncc(F)c(Nc4ccc(F)cc4)n3)c2)CC1`, the figures for the IC50 in data set [4] and in data set [8] were 2.45 µM and 1.24 µM, respectively. Also, the GI50 in data set [1] turned out to be 1.33 µM; in data set [2], 1.15 µM; in data set [3] it was 11.9 µM.
On to `CN1CCN(C(=O)c2cccc(Nc3ncc(F)c(Nc4ccc(F)cc4)n3)c2)CC1`, for which the IC50 in data set [4] worked out at 11.3 µM; in data set [8], 22.1 µM. Further, the results for the GI50 in data set [1], in data set [2] and in data set [3] were 9.07 µM, 10.9 µM and 12.3 µM, respectively.
Regarding `O=C(NCCO)c1cccc(Nc2ncc(F)c(Nc3ccc(F)cc3)n2)c1`, the GI50 was determined as 11.8 µM in data set [1], 13.4 µM in data set [2] and 21.4 µM in data set [3].
With `COc1cc(NC(=O)c2cccc(Nc3ncc(F)c(Nc4ccc(F)cc4)n3)c2)cc(OC)c1`, the GI50 stood at 13.8 µM in data set [1], 13.7 µM in data set [2] and 12.7 µM in data set [3].
Regarding `COc1ccc(N2CCOCC2)cc1Nc1ncc(F)c(Nc2ccc(F)cc2)n1`, the GI50 in data set [1] was 18.3 µM; in data set [2], above 10 µM; in data set [3], above 10 µM.
As for `COCC(=O)Nc1cccc(Nc2ncc(F)c(Nc3ccc(F)cc3)n2)c1`, the IC50 in data set [4] was 2.02 µM; in data set [8], 3.27 µM. Further, the figures for the GI50 in data set [1], in data set [2] and in data set [3] were 2.05 µM, 4.46 µM and 3.94 µM, respectively.
Regarding `O=C(Nc1ccc2c(c1)OCO2)c1cccc(Nc2ncc(F)c(Nc3ccc(F)cc3)n2)c1`, the GI50 in data set [1] came out at 12.9 µM; in data set [2], 11.6 µM; in data set [3], 12 µM.
Take `CS(=O)(=O)N1CCN(C(=O)c2cccc(Nc3ncc(F)c(Nc4ccc(F)cc4)n3)c2)CC1`: the GI50 in data set [1] is 12.2 µM; in data set [2], 17.9 µM; in data set [3], above 10 µM.
For `O=C(Nc1cccc(Nc2ncc(F)c(Nc3ccc(F)cc3)n2)c1)c1ccncc1`, the IC50 was determined as 2.57 µM in data set [4] and 15.3 µM in data set [8]. For the same compound, the GI50 in data set [1] was determined as 1.65 µM; in data set [2], 4.33 µM; in data set [3] it was 4.57 µM.
Take `O=C(Nc1cccc(Nc2ncc(F)c(Nc3ccc(F)cc3)n2)c1)c1cccc([N+](=O)[O-])c1`: the results for the 50% growth inhibitory concentration (GI50) in data set [1], in data set [2] and in data set [3] were 7.25 µM, 12.6 µM and 11.3 µM, respectively.
Consider `O=C(Nc1nccs1)c1cccc(Nc2ncc(F)c(Nc3ccc(F)cc3)n2)c1`, for which the GI50 in data set [1], in data set [2] and in data set [3] was above 10 µM in each case.
Turning to `CN(C)CCNC(=O)c1cccc(Nc2ncc(F)c(Nc3ccc(F)cc3)n2)c1`, the IC50 in data set [4] was 1.72 µM; in data set [8] it was 4.65 µM. In addition, the GI50 in data set [1] came to 1.45 µM; in data set [2] it was 4.34 µM; in data set [3], 7.26 µM.
Turning to `O=C(c1cccc(Nc2ncc(F)c(Nc3ccc(F)cc3)n2)c1)N1CCCCC1`, the GI50 came out at 13.2 µM in data set [1], 13 µM in data set [2] and 13.8 µM in data set [3].
As for `Cn1ccnc1NC(=O)c1cccc(Nc2ncc(F)c(Nc3ccc(F)cc3)n2)c1`, the GI50 is 10.1 µM in data set [1], 15.1 µM in data set [2] and 13.1 µM in data set [3].
The like results for `O=C(Nc1cccc(Nc2ncc(F)c(Nc3ccc(F)cc3)n2)c1)c1cnccn1` were, in that order, 10.3 µM, 26.4 µM and 20.1 µM.
Take `O=C(Nc1ccccn1)c1cccc(Nc2ncc(F)c(Nc3ccc(F)cc3)n2)c1`: the GI50 in data set [1] came out at 15.3 µM; in data set [2] it was 15.1 µM; in data set [3], 13.7 µM.
Take `Fc1cnc(Nc2cccc(N3CCOCC3)c2)nc1Nc1cc(Cl)cc(Cl)c1`: the GI50 in data set [1] is 11.6 µM; in data set [2], above 10 µM; in data set [3], 22.5 µM.
The like results for `O=C(Nc1ccc(N2CCOCC2)cc1)c1cccc(Nc2ncc(F)c(Nc3ccc(F)cc3)n2)c1` were, in that order, above 10 µM, above 10 µM and above 10 µM.
With `O=C(c1cccc(Nc2ncc(F)c(Nc3ccc(F)cc3)n2)c1)N1CCOCC1`, the GI50 came to 11.2 µM in data set [1], 11.9 µM in data set [2] and 13.1 µM in data set [3].
Taken in the same sequence, the figures for `O=C(Nc1cccc(Nc2ncc(F)c(Nc3ccc(F)cc3)n2)c1)c1ccccc1` were 37.8 µM, above 10 µM and above 10 µM.
Turning to `Fc1cnc(Nc2cccc(N3CCOCC3)c2)nc1Nc1ccc(Cl)c(Cl)c1`, the GI50 in data set [1] was 12 µM; in data set [2] it was above 10 µM; in data set [3], above 10 µM.
For the compound `Fc1ccc(Nc2nc(Nc3cccc(N4CCOCC4)c3)ncc2F)cc1`, the values for the GI50 in data set [1], in data set [2] and in data set [3] were 3.83 µM, above 10 µM and above 10 µM, respectively.
In data set [5], `CN1CC[C@H](c2c(O)cc(O)c3c(=O)cc(-c4ccccc4Cl)oc23)[C@H](O)C1` [ALVOCIDIB] registered an EC50 of 0.015 µM. Further, in data set [6], the IC50 came out at 0.067 µM. Besides, the GI50 in data set [1] came out at 0.14 µM; in data set [2], 0.15 µM; in data set [3] it was 0.18 µM.
